From ChEMBL document CHEMBL1145213, “Lipopolysaccharide sequestrants: structural correlates of activity and toxicity in novel acylhomospermines” (J Med Chem, 2005)

How the values were obtained:
[1] = In vitro inhibitory concentration required to inhibit LPS-induced nitric oxide production in J774A.1 cells; format: functional, cell-based; settings: Mus musculus, J774.A1
Outline: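 Murine J774A.1 macrophages were plated at ~10^5/ml and stimulated with 10 ng/ml LPS. Serially diluted compounds were added at the same time, with polymyxin B as reference, and cells were incubated for 16 h. Nitrite in the supernatant was measured by Griess reaction (15 min, room temperature, dark; A535) against a sodium nitrite standard curve. IC50 was taken from dose-response. Viability was checked in parallel by XTT.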

[2] = tested on: Lipopolysaccharide (LPS); assay: Effective dose required for binding to lipopolysaccharide using Fluorescence Displacement Assay
Outline: (§1)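 BODIPY-TR-cadaverine displacement from LPS. Compounds from 5 mM DMSO stocks were serially diluted two-fold in 50 mM Tris pH 7.4 down to 0.596 nM final. An LPS/probe mixture was added and end-point fluorescence was read at 620 nm; probe de-quenching reports binding. ED50 was computed from displacement curves, with polymyxin B as the reference on every plate.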

[3] = species on record: Homo sapiens; assay: Inhibitory concentration required to inhibit LPS-induced TNF-alpha production in ex vivo human whole blood assay; format: functional, organism-based
Outline: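 Fresh EDTA-anticoagulated whole blood from healthy volunteers was mixed with an equal volume of 20 ng/ml E. coli O111:B4 LPS plus graded compound concentrations diluted in saline and incubated for 4 h. TNF-α was quantified by a multiplexed flow-cytometric cytokine bead array against recombinant cytokine standards. IC50 was derived from dose-response.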

[4] = tested on: Mus musculus; assay: Protection of LPS-induced lethality in mice was determined after administration of 0 ug and activity expressed as dead/total (5/5); format: functional
[5] = tested on: Mus musculus; assay: Protection of LPS-induced lethality in mice was determined after administration of 10 ug and activity expressed as dead/total (5/5); format: functional
[6] = tested on: Mus musculus; assay: Protection of LPS-induced lethality in mice was determined after administration of 50 ug and activity expressed as dead/total (5/5); format: functional
[7] = tested on: Mus musculus; assay: Protection of LPS-induced lethality in mice was determined after administration of 100 ug and activity expressed as dead/total (4/5); format: functional
[8] = tested on: Mus musculus; assay: Protection of LPS-induced lethality in mice was determined after administration of 200 ug and activity expressed as dead/total (1/5); format: functional
[9] = tested on: Lipopolysaccharide (LPS); assay: Effective dose required for binding to lipopolysaccharide using Fluorescence Displacement Assay; Range is ~1-2 uM; outline: as §1
[10] = tested on: Mus musculus; assay: Protection of LPS-induced lethality in mice was determined after administration of 50 ug and activity expressed as dead/total (2/5); format: functional
[11] = tested on: Mus musculus; assay: Protection of LPS-induced lethality in mice was determined after administration of 100 ug and activity expressed as dead/total (0/5); format: functional
[12] = tested on: Mus musculus; assay: Protection of LPS-induced lethality in mice was determined after administration of 200 ug and activity expressed as dead/total (0/5); format: functional
[13] = tested on: Mus musculus; assay: Protection of LPS-induced lethality in mice sensitized by D-galactosamine was determined after 200 ug administered ip at 0 hour and activity expressed as dead/total (0/5); format: functional
[14] = tested on: Mus musculus; assay: Protection of LPS-induced lethality in mice sensitized by D-galactosamine was determined after 200 ug administered ip at 1 hour and activity expressed as dead/total (5/5); format: functional
[15] = tested on: Mus musculus; assay: Protection of LPS-induced lethality in mice sensitized by D-galactosamine was determined after 200 ug administered ip at 2 hour and activity expressed as dead/total (4/5); format: functional
[16] = tested on: Mus musculus; assay: Protection of LPS-induced lethality in mice sensitized by D-galactosamine was determined after 200 ug administered ip at -2 hour and activity expressed as dead/total (0/5); format: functional
[17] = tested on: Mus musculus; assay: Protection of LPS-induced lethality in mice sensitized by D-galactosamine was determined after 200 ug administered ip at -4 hour and activity expressed as dead/total (1/5); format: functional
[18] = tested on: Mus musculus; assay: Protection of LPS-induced lethality in mice sensitized by D-galactosamine was determined after 200 ug administered ip at -6 hour and activity expressed as dead/total (1/5); format: functional
[19] = molecular target: Lipopolysaccharide (LPS); assay: Dissociation constant against lipopolysaccharide
Outline: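 Isothermal titration calorimetry at 37 °C in 50 mM Tris pH 7.4, ligand and LPS in the same buffer. E. coli O111:B4 LPS was titrated in 35 injections at 360 s intervals into the cell holding the acylhomospermine, with stirring at 310 rpm. Controls injected LPS into buffer. KD was obtained from fitting the binding isotherm.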

[20] = tested on: Mus musculus; assay: Protection of LPS-induced lethality in mice was determined after administration of 100 ug and activity expressed as dead/total (2/5); format: functional
[21] = tested on: Mus musculus; assay: Protection of LPS-induced lethality in mice was determined after administration of 500 ug and activity expressed as dead/total (4/5); format: functional
[22] = tested on: Mus musculus; assay: Protection of LPS-induced lethality in mice was determined after administration of 50 ug and activity expressed as dead/total (4/5); format: functional

Compound | IC50 [1] [µM] | ED50 [2] [µM] | IC50 [3] [µM] | ED50 [9] [µM] | also measured
CCCCCCCCC(=O)NCCCNCCCNCCCCNCCCNCCCNC(=O)CCCCCCCC | 2.05 | 0.33 | 4.88 | – | Dead [4]: 5; Dead [5]: 5; Dead [6]: 5; Dead [7]: 4; Dead [8]: 1
CCCCCCCCCC(=O)NCCCN(CCCN(CCCCN(CCCNC(=O)OC(C)(C)C)C(=O)OC(C)(C)C)C(=O)OC(C)(C)C)C(=O)OC(C)(C)C | – | – | – | < 2 | –
CCCCCCCCCCCCCCCCC(=O)NCCCNCCCNCCCCNCCCN | 4.22 | 1.37 | 1.91 | – | Dead [4]: 5; Dead [5]: 5; Dead [10]: 2; Dead [11]: 0; Dead [12]: 0; Dead [13]: 0; Dead [14]: 5; Dead [15]: 4; Dead [16]: 0; Dead [17]: 1; Dead [18]: 1; Kd [19]: 1.21 µM
CCCCCCCCCC(=O)NCCCNCCCNCCCCNCCCN | 23.5 | 1.08 | 16.5 | – | –
CC(C)(C)OC(=O)NCCCN(CCCCN(CCCN(CCCN)C(=O)OC(C)(C)C)C(=O)OC(C)(C)C)C(=O)OC(C)(C)C | – | – | – | < 2 | –
CCCCCCCCCCCCCCCCCCC(=O)NCCCNCCCNCCCCNCCCN | 4.35 | 2.44 | 2.31 | – | –
CC(=O)NCCCNCCCNCCCCNCCCN | 171 | 107 | 36.6 | – | –
CCCCCCCCCCCCCCC(=O)NCCCN(CCCN(CCCCN(CCCNC(=O)OC(C)(C)C)C(=O)OC(C)(C)C)C(=O)OC(C)(C)C)C(=O)OC(C)(C)C | – | – | – | < 2 | –
CCCCCCCCCCCCCCCCCCC(=O)NCCCN(CCCN(CCCCN(CCCNC(=O)OC(C)(C)C)C(=O)OC(C)(C)C)C(=O)OC(C)(C)C)C(=O)OC(C)(C)C | – | – | – | < 2 | –
CCCCCCCCCCCC(=O)NCCCNCCCNCCCCNCCCNCCCNC(=O)CCCCCCCCCCC | 1.44 | 6.87 | 9.19 | – | Dead [4]: 5; Dead [20]: 2; Dead [8]: 1; Dead [21]: 4; Dead [22]: 4
CCCCCCCCC(=O)NCCCN(CCCN(CCCCN(CCCNC(=O)OC(C)(C)C)C(=O)OC(C)(C)C)C(=O)OC(C)(C)C)C(=O)OC(C)(C)C | – | – | – | < 2 | –

More lines, main results first:

IC50 [1] [µM] | ED50 [2] [µM] | IC50 [3] [µM] | ED50 [9] [µM] | Compound | also measured
52.5 | 0.92 | 31.1 | – | CCCCCCCCC(=O)NCCCNCCCNCCCCNCCCN | –
3.69 | 1.35 | 2.27 | – | CCCCCCCCCCCCCCC(=O)NCCCNCCCNCCCCNCCCN | –
– | 1.2 | – | – | POLYMYXIN B | –
13.9 | 66.7 | 120 | – | CCCCCCCCCCCCCCCCCCC(=O)NCCCNCCCNCCCCNCCCNCCCNC(=O)CCCCCCCCCCCCCCCCCC | –
10.1 | 8.67 | 63.1 | – | CCCCCCCCCCCCCCC(=O)NCCCNCCCNCCCCNCCCNCCCNC(=O)CCCCCCCCCCCCCC | –
14.2 | 52.5 | 37.1 | – | CCCCCCCCCCCCCCCCC(=O)NCCCNCCCNCCCCNCCCNCCCNC(=O)CCCCCCCCCCCCCCCC | –
– | – | – | < 2 | NCCCNCCCCNCCCN | –
1.47 | 0.76 | 10 | – | CCCCCCCCCC(=O)NCCCNCCCNCCCCNCCCNCCCNC(=O)CCCCCCCCC | –
– | – | – | < 2 | CCCCCCCCCCCCCCCCC(=O)NCCCN(CCCN(CCCCN(CCCNC(=O)OC(C)(C)C)C(=O)OC(C)(C)C)C(=O)OC(C)(C)C)C(=O)OC(C)(C)C | –
– | – | – | < 2 | CC(=O)NCCCN(CCCN(CCCCN(CCCNC(=O)OC(C)(C)C)C(=O)OC(C)(C)C)C(=O)OC(C)(C)C)C(=O)OC(C)(C)C | –
